The values that follow come from ChEMBL document CHEMBL1125928, “Isoprenyl phosphinylformates: new inhibitors of squalene synthetase” (J Med Chem, 1991).

The term Ki denotes a dissociation constant, usually derived from enzyme kinetics or from competition with a known ligand. Usually Km stands for the substrate concentration at which the rate is half of its maximum.

Data set [1] is filed under the species Homo sapiens. As to the kind of experiment: Compound was tested for the inhibition of cholesterol biosynthesis from [14C]- acetate in freshly isolated from human skin fibroblasts; inactive at 300 uM. Type of data set: functional, organism-based.
Data set [2] has as its target T1, Squalene synthase (Rattus norvegicus, UniProt Q02769).
T1 sequence (Q02769 whole entry): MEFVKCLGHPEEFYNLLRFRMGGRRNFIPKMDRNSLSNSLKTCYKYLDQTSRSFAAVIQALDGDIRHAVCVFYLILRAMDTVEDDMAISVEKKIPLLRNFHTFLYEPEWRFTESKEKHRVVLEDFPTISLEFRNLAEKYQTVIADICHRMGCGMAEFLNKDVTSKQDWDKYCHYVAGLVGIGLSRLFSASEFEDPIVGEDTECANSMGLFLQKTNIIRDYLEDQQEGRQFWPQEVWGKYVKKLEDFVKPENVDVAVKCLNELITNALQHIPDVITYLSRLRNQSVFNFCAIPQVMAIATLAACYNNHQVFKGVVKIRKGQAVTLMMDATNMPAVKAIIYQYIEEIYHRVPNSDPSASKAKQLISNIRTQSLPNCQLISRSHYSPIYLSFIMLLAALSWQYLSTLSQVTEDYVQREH
Put plainly: Inhibitory activity against liver microsomal Squalene synthase. Particulars: read-out: I50; call rule not given here.

For data set [3], the species on record is Rattus norvegicus. Put plainly: Compound was tested for the inhibition of cholesterol biosynthesis from [14C]- acetate in freshly isolated rat hepatocytes. Type of data set: functional. Particulars: Hepatocyte, read-out: I50.
The species named for data set [4] is Homo sapiens. Put plainly: Compound was tested for the inhibition of cholesterol biosynthesis from [14C]- acetate in freshly isolated from human skin fibroblasts; inactive at 100 uM. The data set is classed as functional, organism-based.
Data set [5] concerns the target T1, Squalene synthase. Put plainly: Inhibitory activity against microsomal squalene synthase.
The species entered for data set [6] is Rattus norvegicus. As to the kind of experiment: Compound was tested for the inhibition of cholesterol biosynthesis from [14C]- acetate in freshly isolated rat hepatocytes; inactive at 200 uM. The data set is classed as functional. The conditions noted are these: hepatocyte.
The species named for data set [7] is Homo sapiens. Put plainly: Compound was tested for the inhibition of cholesterol biosynthesis from [14C]- acetate in freshly isolated from human skin fibroblasts. Particulars: read-out: I50. The data set is classed as functional, organism-based.
Data set [8] is filed under the species Homo sapiens. As to the kind of experiment: Compound was tested for the inhibition of cholesterol biosynthesis from [14C]- acetate in freshly isolated from human skin fibroblasts; inactive at 30 uM. Type of data set: functional.
The species entered for data set [9] is Homo sapiens. Put plainly: Compound was tested for the inhibition of cholesterol biosynthesis from [14C]- acetate in freshly isolated from human skin fibroblasts; inactive at 15 uM. The data set is classed as functional, organism-based.
Compound in data set [10]: CC(C)=CCC/C(C)=C/CC/C(C)=C/COP(=O)(O)OP(=O)(O)O
As to the kind of experiment: Competitive inhibitory activity against microsomal Squalene synthase. A digest of the protocol:
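Rat microsomal enzyme; inhibitor at 0, 2.5, 10 and 30 μM against FPP varied from 5 to 50 μM, with NADPH held saturating at 0.9 mM. Inhibition type and Ki were taken from double-reciprocal (Lineweaver-Burk) plots of the kinetic data.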

Consider `CC(C)=CCC/C(C)=C/CC/C(C)=C/CCCP(=O)([O-])C(=O)[O-].[Na+].[Na+]`, for which the I50 entry in the data set listed under Homo sapiens [1] is “Inactive”. Further, the IC50 at Squalene synthase [2] was determined as 31.8 µM; in the data set listed under Rattus norvegicus [3], 30 µM.

Take `CC(C)=CCC/C(C)=C/CC/C(C)=C/CCCOP(=O)(O)C(=O)O`: at Squalene synthase [2], the IC50 came out at 41.6 µM.

Regarding `CC(C)=CCC/C(C)=C/CC/C(C)=C/CCP(=O)([O-])CC(=O)[O-].[K+].[K+]`, in the data set filed under Homo sapiens [4], the I50 result is “Inactive”. For the same molecule, in the data set listed under Rattus norvegicus [3], the IC50 amounted to 71 µM.

Regarding `CC(C)=CCC/C(C)=C/CC/C(C)=C/CCP(=O)(O)CP(=O)(O)O`, the Ki on Squalene synthase [5] stood at 10 µM. Moreover, the I50 result in the data set listed under Homo sapiens [4] and in the data set filed under Rattus norvegicus [6] was “Inactive” throughout.

With `CC(C)=CCC/C(C)=C/CC/C(C)=C/COP(=O)(O)CC(=O)O`, the IC50 on Squalene synthase [2] amounted to 86 µM; in the data set filed under Rattus norvegicus [3], 273 µM.

Turning to `CCOC(=O)P(=O)(O)CCC/C=C(\C)CC/C=C(\C)CCC=C(C)C`, the IC50 on Squalene synthase [2] is 112 µM; in the data set listed under Rattus norvegicus [3], 24 µM; in the data set listed under Homo sapiens [7], 2.2 µM.

`CC(C)=CCC/C(C)=C/CC/C(C)=C/CCC[PH](=O)O`: at Squalene synthase [2], the IC50 was 197 µM.

As for `CC(C)=CCC/C(C)=C/CC/C(C)=C/CCP(=O)([O-])C(=O)[O-].[Na+].[Na+]`, in the data set filed under Homo sapiens [8], the I50 result is recorded as “Inactive”. Besides, the IC50 on Squalene synthase [2] turned out to be 100 µM; in the data set listed under Rattus norvegicus [3] it was 5.7 µM.

With `CCOC(=O)P(=O)(O)OCC/C=C(\C)CC/C=C(\C)CCC=C(C)C`, the values for the IC50 on Squalene synthase [2], in the data set filed under Rattus norvegicus [3] and in the data set filed under Homo sapiens [7] were 106 µM, 9 µM and 12 µM, respectively.

For `CC(C)=CCC/C(C)=C/CC/C(C)=C/CCOP(=O)([O-])C(=O)[O-].[Na+].[Na+]`, the I50 entry in the data set filed under Homo sapiens [9] is listed as “Inactive”. Moreover, the results for the IC50 on Squalene synthase [2] and in the data set listed under Rattus norvegicus [3] were 8.7 µM and 6 µM, respectively.

B1: Squalene synthase (Rattus norvegicus), Q02769 (protein)
chain: T1 sequence (Q02769 whole entry)
For B1, the Km in [10] was 12.7 µM.
